The source made the active and inactive calls. The calls are words filed in the database; no cut-off is given here.
Key:
[1] = system: Enterococcus faecalis; assay: Antimicrobial activity against Enterococcus faecalis CCM 4224 up to 200 uM after 24 to 48 hrs by broth microdilution method; type: functional, organism-based
[2] = system: CCRF-CEM; assay: Cell cycle arrest in human CCRF-CEM cells assessed as accumulation at S phase at IC50 after 24 hrs by propidium iodide staining-based flow cytometry; type: functional
Procedure, shortened: (§1)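 Cells were then fixed in 70% ethanol, washed in hypotonic citrate buffer, treated with RNase (50 µg/mL) and stained with propidium iodide. Flow cytometry used a 488 nm laser. Apoptosis was scored as the percentage of particles with propidium content below G0/G1.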

[3] = Metal chelating activity of the compound assessed as formation of Zn2+ complex by UV-vis spectrometry; type: physicochemical
[4] = Metal chelating activity of the compound assessed as formation of Ni2+ complex by UV-vis spectrometry; type: physicochemical
[5] = Metal chelating activity of the compound assessed as formation of Mn2+ complex by UV-vis spectrometry; type: physicochemical
[6] = system: BJ; assay: Selectivity index, ratio of IC50 for human BJ cells to IC50 for human p53-/- HCT116 cells; type: functional
[7] = system: Candida tropicalis; assay: Antifungal activity against Candida tropicalis up to 200 uM after 24 to 48 hrs by broth microdilution method; type: functional, organism-based
[8] = system: Candida albicans; assay: Antifungal activity against Candida albicans up to 200 uM after 24 to 48 hrs by broth microdilution method; type: functional, organism-based
[9] = system: BJ; assay: Cytostatic activity against human BJ cells after 72 hrs by MTT assay; type: ADME, cell-based
Procedure, shortened: (§2)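 Cells were seeded at 25,000–30,000 per well and pre-incubated for 24 h at 37°C in 5% CO2. Four-fold compound dilutions were added in duplicate and incubated for 72 h. MTT was added for 1–4 h, and formazan was dissolved in 10% aq SDS (pH 5.5) overnight at 37°C. OD was read at 540 nm. IC50 came from dose-response curves, mean ± SD of eight independent experiments.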

[10] = system: BJ; assay: Selectivity index, ratio of IC50 for human BJ cells to IC50 for human CCRF-CEM cells; type: functional; settings: pooled result: one value given for 2 cell lines, strains, targets or settings
[11] = system: CCRF-CEM; assay: Induction of apoptosis in human CCRF-CEM cells assessed as inhibition of RNA synthesis at IC50 after 24 hrs by propidium iodide/BrU staining by flow cytometry; type: functional; set-up: scale not given: the % may be the effect or the level left
[12] = system: CCRF-CEM; assay: Cell cycle arrest in human CCRF-CEM cells assessed as accumulation at G0/G1 phase at 5 times IC50 after 24 hrs by propidium iodide staining-based flow cytometry; type: functional; procedure, shortened: as §1
[13] = system: Escherichia coli; assay: Antimicrobial activity against Escherichia coli CCM 3954 up to 200 uM after 24 to 48 hrs by broth microdilution method; type: functional, organism-based
[14] = system: CCRF-CEM; assay: Cell cycle arrest in human CCRF-CEM cells assessed as accumulation at S phase at 5 times IC50 after 24 hrs by propidium iodide staining-based flow cytometry; type: functional; procedure, shortened: as §1
[15] = system: BJ; assay: Selectivity index, ratio of IC50 for human BJ cells to IC50 for human K562 cells; type: functional
[16] = system: Pichia kudriavzevii; assay: Antifungal activity against Candida crusei up to 200 uM after 24 to 48 hrs by broth microdilution method; type: functional, organism-based
[17] = system: BJ; assay: Selectivity index, ratio of IC50 for human BJ cells to IC50 for human K562-TAX cells; type: functional
[18] = system: CCRF-CEM; assay: Induction of apoptosis in human CCRF-CEM cells assessed as mitotic cells at 5 times IC50 after 24 hrs by pH3Ser10+ labeling-based flow cytometry; type: functional
[19] = system: CCRF-CEM; assay: Cytostatic activity against human CCRF-CEM cells after 72 hrs by MTT assay; type: functional, cell-based; procedure, shortened: as §2
[20] = system: Nucleic Acid; assay: Binding affinity to DNA (unknown origin) assessed as DNA intercalation by UV-visible spectrophotometry in presence of Fe3+; type: nucleic-acid assay
[21] = system: HCT-116; assay: Selectivity index, ratio of IC50 for human MRC5 cells to IC50 for human HCT116 cells; type: functional
[22] = system: A549; assay: Selectivity index, ratio of IC50 for human BJ cells to IC50 for human A549 cells; type: functional
[23] = system: CCRF-CEM; assay: Induction of apoptosis in human CCRF-CEM cells assessed as mitotic cells at IC50 after 24 hrs by pH3Ser10+ labeling-based flow cytometry; type: functional
[24] = system: CCRF-CEM; assay: Cell cycle arrest in human CCRF-CEM cells assessed as accumulation at G0/G1 phase at IC50 after 24 hrs by propidium iodide staining-based flow cytometry; type: functional; procedure, shortened: as §1
[25] = system: Nucleic Acid; assay: Binding affinity to DNA (unknown origin) assessed as DNA intercalation by UV-visible spectrophotometry in presence of Co2+; type: nucleic-acid assay
[26] = system: Staphylococcus aureus; assay: Antimicrobial activity against methicillin-resistant Staphylococcus aureus MRSA 4591 up to 200 uM after 24 to 48 hrs by broth microdilution method; type: functional, organism-based
[27] = Cytostatic activity against human HCT116 cells after 72 hrs by MTT assay; type: functional, cell-based; settings: HCT-116, 72 h; procedure, shortened: as §2
[28] = system: Nucleic Acid; assay: Binding affinity to DNA (unknown origin) assessed as DNA intercalation by UV-visible spectrophotometry in presence of Cu2+; type: nucleic-acid assay
[29] = system: Escherichia coli; assay: Antimicrobial activity against multidrug-resistant Escherichia coli C/16702 up to 200 uM after 24 to 48 hrs by broth microdilution method; type: functional, organism-based
[30] = system: Nucleic Acid; assay: Binding affinity to DNA (unknown origin) assessed as DNA intercalation by UV-visible spectrophotometry in presence of Ni2+; type: nucleic-acid assay
[31] = system: Nucleic Acid; assay: Binding affinity to DNA (unknown origin) assessed as DNA intercalation by UV-visible spectrophotometry; type: nucleic-acid assay
[32] = system: BJ; assay: Selectivity index, ratio of IC50 for human BJ cells to IC50 for human HCT116 cells; type: functional
[33] = Metal chelating activity of the compound assessed as formation of Cu2+ complex by UV-vis spectrometry; type: physicochemical
[34] = Metal chelating activity of the compound assessed as formation of Mg2+ complex by UV-vis spectrometry; type: physicochemical
[35] = Metal chelating activity of the compound assessed as formation of Co2+ complex by UV-vis spectrometry; type: physicochemical
[36] = Metal chelating activity of the compound assessed as formation of Ca2+ complex by UV-vis spectrometry; type: physicochemical
[37] = system: CCRF-CEM; assay: Induction of apoptosis in human CCRF-CEM cells assessed as apoptotic cells at IC50 after 24 hrs by propidium iodide staining-based flow cytometry; type: functional; procedure, shortened: as §1
[38] = Cytostatic activity against human p53-/- HCT116 cells after 72 hrs by MTT assay; type: functional, cell-based; settings: HCT-116, 72 h; procedure, shortened: as §2
[39] = system: Pseudomonas aeruginosa; assay: Antimicrobial activity against Pseudomonas aeruginosa CCM 395 up to 200 uM after 24 to 48 hrs by broth microdilution method; type: functional, organism-based
[40] = Metal chelating activity of the compound assessed as formation of Cr3+ complex by UV-vis spectrometry; type: physicochemical
[41] = Cytostatic activity against human CEM-DNR cells after 72 hrs by MTT assay; type: functional, cell-based; procedure, shortened: as §2
[42] = Cytostatic activity against human K562-TAX cells after 72 hrs by MTT assay; type: functional, cell-based; procedure, shortened: as §2
[43] = system: Pseudomonas aeruginosa; assay: Antimicrobial activity against multidrug-resistant Pseudomonas aeruginosa A/16575 up to 200 uM after 24 to 48 hrs by broth microdilution method; type: functional, organism-based
[44] = system: Nucleic Acid; assay: Binding affinity to DNA (unknown origin) assessed as DNA intercalation by UV-visible spectrophotometry in presence of Zn2+; type: nucleic-acid assay
[45] = system: BJ; assay: Selectivity index, ratio of IC50 for human BJ cells to IC50 for human CEM-DNR cells; type: functional

## COc1ccc(O)c(/C=N/NC(=O)c2ccc3c4c(ccc3c2)N2Cc3c(ccc5cc(C(=O)N/N=C/c6cc(OC)ccc6O)ccc35)N(C4)C2)c1
[1]
  Activity: inactive
[2]
  Activity: 54.03%
[3]
  Activity: Active
[4]
  Activity: Active
[5]
  Activity: Not Active
[6]
  Ratio IC50: 495
[7]
  Activity: inactive
[8]
  Activity: inactive
[9]
  IC50: 57200 nM
[10]
  Ratio IC50: 162.3
[11]
  Activity: 63.95%
[12]
  Activity: 39.05%
[13]
  Activity: inactive
[14]
  Activity: 48.55%
[15]
  Ratio IC50: 357.2
[16]
  Activity: inactive
[17]
  Ratio IC50: 137.7
[18]
  Activity: 0.67%
[19]
  IC50: 180 nM
[20]
  Activity: Active
[21]
  Ratio IC50: 622.3
[22]
  Ratio IC50: 123.2
[23]
  Activity: 0.99%
[24]
  Activity: 30%
[25]
  Activity: Active
[26]
  Activity: inactive
[27]
  IC50: 50 nM
[28]
  Activity: Active
[29]
  Activity: inactive
[30]
  Activity: Active
[31]
  Activity: inactive
[32]
  Ratio IC50: 622.3
[33]
  Activity: Active
[34]
  Activity: Not Active
[35]
  Activity: Active
[36]
  Activity: Not Active
[37]
  Activity: 12.97%
[38]
  IC50: 60 nM
[39]
  Activity: inactive
[40]
  Activity: Not Active
[41]
  IC50: 2140 nM
[42]
  IC50: 210 nM
[43]
  Activity: inactive
[44]
  Activity: Active
[45]
  Ratio IC50: 13.3

## Cc1ccc(O)c(/C=N/NC(=O)c2ccc3c4c(ccc3c2)N2Cc3c(ccc5cc(C(=O)N/N=C/c6cc(C)ccc6O)ccc35)N(C4)C2)c1
[1]
  Activity: inactive
[2]
  Activity: 44.83%
[3]
  Activity: Active
[4]
  Activity: Active
[5]
  Activity: Not Active
[6]
  Ratio IC50: 1.1
[7]
  Activity: inactive
[8]
  Activity: inactive
[9]
  IC50: 690 nM
[10]
  Ratio IC50: 0.8
[11]
  Activity: 33.57%
[12]
  Activity: 38.43%
[13]
  Activity: inactive
[14]
  Activity: 46.78%
[15]
  Ratio IC50: 0.5
[16]
  Activity: inactive
[17]
  Ratio IC50: 0.4
[18]
  Activity: 0.22%
[19]
  IC50: 580 nM
[20]
  Activity: Active
[21]
  Ratio IC50: 0.8
[22]
  Ratio IC50: 0.9
[23]
  Activity: 1.04%
[24]
  Activity: 40.52%
[25]
  Activity: Active
[26]
  Activity: inactive
[27]
  IC50: 620 nM
[28]
  Activity: Active
[29]
  Activity: inactive
[30]
  Activity: Active
[31]
  Activity: inactive
[32]
  Ratio IC50: 0.8
[33]
  Activity: Active
[34]
  Activity: Not Active
[35]
  Activity: Active
[36]
  Activity: Not Active
[37]
  Activity: 14.09%
[38]
  IC50: 450 nM
[39]
  Activity: inactive
[40]
  Activity: Not Active
[41]
  IC50: 5360 nM
[42]
  IC50: 1140 nM
[43]
  Activity: inactive
[44]
  Activity: Active
[45]
  Ratio IC50: 0.1
